Rpn11 inh = Rpn11 (PSMD14) deubiquitinase inhibitors, primary screen, biochemical, fluorescence polarization, uHTS. hit rate 0.59% among 360,000. 26S proteasome non-ATPase regulatory subunit 14 (Homo sapiens), O00487. calls only at 20 µM. human 26S proteasome, Ub4-pepOG fluorescence polarization; 20S core pre-blocked with epoxomicin;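 active = inhibition at 20 µM, scaled to each plate's controls, above about 33%, limit read from the data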
Target sequence (O00487 whole entry, looked up): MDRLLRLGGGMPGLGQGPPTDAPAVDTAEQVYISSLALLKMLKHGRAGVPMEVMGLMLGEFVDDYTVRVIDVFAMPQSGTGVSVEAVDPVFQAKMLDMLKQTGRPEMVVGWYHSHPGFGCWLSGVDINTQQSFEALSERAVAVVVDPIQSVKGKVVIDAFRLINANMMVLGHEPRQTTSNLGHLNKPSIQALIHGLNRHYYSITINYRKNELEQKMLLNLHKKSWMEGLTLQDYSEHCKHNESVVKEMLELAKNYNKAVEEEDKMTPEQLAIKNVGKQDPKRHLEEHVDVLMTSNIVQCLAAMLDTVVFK
TPT1 inhibitor = Candida albicans TPT1 enzyme inhibitors, primary screen, biochemical, fluorescence polarization; inhibition, % at 5 µM; recombinant caTPT1, FP RNA substrate dephosphorylation; hit rate 0.81% among 300,000; tRNA 2'-phosphotransferase TPT1 (Candida albicans SC5314); AID 1962, 2009;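 active = inhibition above the mean of all tested compounds plus 3 SD, set per screening campaign, cut at about 24% in these data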;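 also: plate controls were DMSO alone for no effect and ferristatin control at 100 nM for full effect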
HNF4A DNA FP = change in binding of human HNF4A to DNA, primary screen, biochemical, fluorescence polarization, FITC-DNA | Hepatocyte nuclear factor 4-alpha (Homo sapiens), P41235 | 1 h | activity change, % at 10 µM | hit rate 0.3% among 360,000 | AID 1224865, 2016; in the data active = activity change above about 30%, passing the limit was not always enough
CSN deneddyl inh = inhibitors of CSN-mediated cullin deneddylation, primary screen, biochemical, fluorescence polarization, uHTS; COP9 signalosome complex subunit 5 (Homo sapiens), Q92905; Purified CSN, SCF-Nedd8-OG deneddylation; inhibition, % at 12.5 µM; hit rate 0.38% among 360,000;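 active = pattern-corrected inhibition above about 35%, with an unprinted fluorescence ratio check between 0.5 and 1.5, limit read from the data, passing the limit was not always enough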;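 also: 0% = enzyme with substrate and 100% = substrate without enzyme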
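Material: purified human Csn5 enzyme expressed in HEK293T cells / Medium: Tris buffer pH 7.5, NaCl, DTT, Tween-20, trehalose, ovalbumin / Compound dosing: 12.5 µM single point / Schedule: 90 min incubation of compound, enzyme and substrate at room temperature / Signal: fluorescence polarization of the substrate / Control set: no-enzyme wells high, enzyme-with-substrate wells low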
TPT1 inh confirm = Candida albicans TPT1 inhibitors, confirmation, biochemical, fluorescence polarization, triplicate | shares compounds with TPT1 inhibitor | recombinant caTPT1, RNase T1 coupled | hit rate 74% among 2,400 | inhibition, % at 5 µM;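 active = inhibition above the primary screen limit, the mean inhibition of all tested compounds plus 3 SD, cut at about 25% in these data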
RNase T1 counter = RNase T1 inhibitors, counter-screen for TPT1 inhibitor project, biochemical, fluorescence polarization; shares compounds with TPT1 inhibitor; RNase T1 cleavage, 1536-well; inhibition, % at 5 µM; hit rate 83% among 2,400; AID 2153, 2009;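 active = inhibition above the solvent-only control well mean plus 3 SD, limit set per screening run, cut at about 23% in these data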;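 also: plate controls were DMSO wells with enzyme for no effect and wells without RNase T1 for full effect; inhibitors block cleavage so intact labeled substrate keeps polarization high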
Target sequence (P00651 whole entry, looked up): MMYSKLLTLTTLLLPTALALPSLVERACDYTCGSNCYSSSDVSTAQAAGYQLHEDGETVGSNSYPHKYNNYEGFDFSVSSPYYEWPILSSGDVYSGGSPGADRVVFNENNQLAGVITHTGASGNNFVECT
Active calls of the source: *; i = inactive; x = no result shown; + = active, no number. Most compounds without a hit are left out; they make up all but 1.5% or so of the library.

SMILES	Rpn11 inh	TPT1 inhibitor	HNF4A DNA FP	CSN deneddyl inh	TPT1 inh confirm	RNase T1 counter
O=C(CCCCl)NC1=NN(c2ccccc2)C(=O)C1	i	35*	0	-3	7	8
Cc1ccc(C2C(C#N)=C(N)SC(N)=C2C#N)c(C)c1	x	152*	142	-69	79*	90*
N#CC1=C(N)Oc2cc(N)ccc2C1c1cccc(F)c1 (centres undefined)	i	-2	13	4	x	x
O=C(/C=C/c1cn(CC(O)CN2CCCCCC2)c2ccccc12)c1cccs1 (centres undefined)	x	57*	23	34	68*	76*
CCC(C)N1C(=O)/C(=C/c2c(NCCCOC(C)C)nc3c(C)cccn3c2=O)SC1=S (centres undefined)	i	151*	2	-78	165*	156*
O=C(COc1ccccc1CNC[C@H]1O[C@@H](n2ccc(=O)[nH]c2=O)[C@H](O)[C@@H]1O)N1CCCCC1	i	x	-3	-4	x	x
CN(C)c1ccc(/C=C(\NC(=O)c2ccccc2)C(=O)NCCN2CCOCC2)cc1	i	28*	1	5	17	23*
Cc1ccc(CNc2ccc3nnc(-c4ccccc4)n3n2)cc1	i	-1	3	38*	x	x
CN1CCCN(S(=O)(=O)c2ccccc2)c2nc3ccccc3nc21	i	x	3	12	x	x
CC1=C(C(=O)N2CCCCCC2)CC(CC(=O)NC2CCCCC2)C(=O)N1Cc1ccc(F)cc1 (centres undefined)	x	x	0	-2	x	x
Cc1ccccc1-n1c(SCc2c(C)noc2C)nnc1-c1ccncc1	i	33*	3	5	11	16
CCN(CC(=O)Nc1ccc2c(c1)OCCO2)CC(=O)Nc1ccc(C)c(S(=O)(=O)N(C)C)c1	i	x	-1	-2	x	x
CCCn1cc(SCC(=O)NC2CCCC2)c2ccccc21	i	-1	-4	-3	x	x
Cc1ccc2c(c1)C1(C(=O)N2C)N2CC3(C)CN1CC(C)(C2)C3=O (centres undefined)	i	64*	4	0	-1	0
COc1ccc2nc(C)cc(SCC(=O)N/N=C/c3ccccc3)c2c1	i	-3	-1	9	x	x
COC(=O)[C@H]1[C@H]2C[C@@H]3c4[nH]c5cc(OC)ccc5c4CCN3C[C@H]2C[C@@H](OC(=O)c2cc(OC)c(OC)c(OC)c2)[C@@H]1OC	i	41*	11	2	45*	58*
CC[C@]12c3[nH]c4cc(-c5ccco5)ccc4c3CCN1C(=O)[C@@H](CC(=O)NCCc1ccccn1)C[C@@H]2C(=O)N1CCN(C(=O)c2ccco2)CC1	i	x	0	2	x	x
COC(=O)c1ccc(/C=C(\C#N)c2nc3ccccc3s2)cc1	i	36*	-1	4	21	29*
O=[N+]([O-])c1ccc(-c2cn3nc(-c4ccccc4)c(-c4ccccc4)nc3n2)cc1	x	17	-7	6	x	x
CCCCC(=O)N(C)c1c(C)nc2ccc(C(=O)N3CCN(S(=O)(=O)CC)CC3)cn12	i	x	2	-4	x	x
COc1cc(/C=C(\C#N)C(=O)c2c[nH]c3ccccc23)cc(OC)c1O	x	128*	84*	166	156*	143*
CCOc1ccc(C(=O)Nc2cccc(C(=O)O)c2)cc1Cl	i	0	3	-3	x	x
CC(C)Nc1ccc(C(CC(N)=O)NC(=O)Cc2cccc3ccccc23)cc1[N+](=O)[O-] (centres undefined)	x	75*	124	18	85*	95*
CCn1ncc(Br)c1C(=O)Nc1cc(C)cc(C)c1	i	34*	2	1	7	13
CCCCCCc1cc2cc(C(=O)NC)c(=N)oc2cc1O	i	9	-83	-22	x	x
SMILES	Rpn11 inh	TPT1 inhibitor	HNF4A DNA FP	CSN deneddyl inh	TPT1 inh confirm	RNase T1 counter
CC(C)C(=O)Nc1nnc(SCC(=O)NCc2cccs2)s1	i	32*	-4	-4	1	2
Cc1cc2c(cc1C)-n1nnnc1C(N(C)Cc1ccccc1)C(=O)N2 (centres undefined)	x	x	0	0	x	x
O=C(CCc1nnc(Cc2ccc(-c3ccccc3)cc2)o1)NCC1CC1	i	0	3	-3	x	x
O=C(Nc1sccc1C(=O)NCc1ccco1)c1cccnc1	i	24*	9	9	42*	56*
Cc1sc2nc(CSCC(=O)N(CCC#N)c3ccccc3)[nH]c(=O)c2c1C	+	23	19	8	x	x
COc1ccc(CNC(=O)/C=C/c2cc([N+](=O)[O-])ccc2OC(F)F)cc1OC	i	37*	-1	4	7	8
O=c1[nH]c(Nc2ccccc2)cc2ccccc12	i	21	-1	24	x	x
CCOC(=O)N1CCN(c2cc(NCCC(=O)O)c3c4c(onc24)-c2ccccc2C3=O)CC1	x	137*	97	5	185*	152*
COC(=O)c1c[nH]c2c1-c1cc(C(=O)OCc3ccccc3)n(S(=O)(=O)c3ccc(C)cc3)c1C(=O)C2=O	i	x	-5	2	x	x
N#Cc1c(-c2ccccc2)c(C#N)c2nc3ccccc3n2c1N	i	14	7	8	x	x
COc1cccc(NC(=O)c2ccnc(N3CCC(C(=O)NCc4cc(OC)ccc4OC)CC3)c2)c1	i	-2	-3	0	x	x
N#C/C(C(N)=O)=C1/SC(Cc2ccc(F)cc2)C(=O)N1c1ccccc1 (centres undefined)	i	28*	2	0	4	5
Cc1ccc(CN(C)C(=O)CN2C(=O)NC3(CCCc4ccccc43)C2=O)c(C)c1 (centres undefined)	i	x	-1	-2	x	x
O=C1c2c(Cl)c(Cl)c(Cl)c(Cl)c2C(=O)N1c1nccs1	i	x	1	2	x	x
C=C[C@H]1CN2CC[C@H]1C[C@H]2[C@H](O)c1ccnc2ccc(OC)cc12	i	2	x	-2	x	x
COc1cc(/C=C/C(=O)c2ccc3c(c2)OCO3)cc(Cl)c1O	x	82*	12	18	94*	96*
Cc1ccc(N/C=C/C(=O)c2sc(-c3ccccc3)nc2C)cc1	i	39*	11	9	38*	47*
CN1C(=O)c2ccc(NC(=O)c3ccc(Cl)cc3Cl)cc2C1=O	i	-5	1	4	x	x
O=C(Cc1ccc(Cl)c(Cl)c1)Nc1cccc(S(=O)(=O)N2CCOCC2)c1	i	62*	-2	7	1	3
CC(C)[C@H](NC(=O)[C@@H]1CSC2c3ccccc3C(=O)N21)C(=O)NC1CCCCC1 (some centres undefined)	i	-2	2	-2	x	x
CC1N(C)c2cccc3cccc(c23)N1C	+	32*	32	3	6	7
Cc1ccc(N=Cc2nc(/C=C/c3cccc([N+](=O)[O-])c3)oc2O)cc1	i	28*	7	1	39*	51*
COc1ccc(NC(=O)CCNC(=O)C2CCN(S(=O)(=O)c3ccccc3)CC2)cc1OC	i	x	3	1	x	x
